# Measured values reported in ChEMBL document CHEMBL1124173, “Enantiomers of 7-(2,3-epoxypropoxy)actinomycin D as dual-action DNA-acting antitumor agents” (J Med Chem, 1988).
# Numbered stars: 1 amine (or outer) side, 2 acyl side, 3 side chain; on linkers, the order of the positions; unused ones are H or OH. Bridge positions count the residues as written; N and C are the ends. Square brackets hold non-standard residues; d marks the D form. Peptide text beside a SMILES is read from it. I, II: the chains in the order shown. Actinocin(1to9) = Cc1c2oc3c(C)ccc(C(=O)[*:2])c3nc-2c(C(=O)[*:1])c(N)c1=O; NMeV = CN[C@H](C(=O)O)C(C)C; Sar = CNCC(=O)O
# How the values were obtained:
# [1] = Molar ratio of DNA to total amount of compound that is bound both intercalatively and covalently to calf thymus DNA helix; type: functional
# Method in brief: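 [3H]Drug and purified calf thymus DNA dialyzed at 37 °C in Tris HCl pH 7.4 (20 mM per footnote; 25 mM in methods). Equilibrated complex precipitated twice with ethanol to remove unbound drug. Molar DNA/drug ratio based on total bound drug, intercalative plus covalent.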
# [2] = Ratio of DNA to compound bound entirely by covalent bonding to DNA base.; type: functional
# Method in brief: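 [3H]Drug and purified calf thymus DNA dialyzed at 37 °C in Tris HCl buffer; complex twice ethanol-precipitated to remove unbound drug. Molar DNA/drug ratio calculated from drug bound only covalently to DNA bases.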
# P388/ADR [3] = experiment: Antitumor activity measured as Median survival time in days against P388/ADR cells in ip implanted CDF1 mice, qd 1-9; type: functional, Mus musculus
# Method in brief: (§1)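 P388/ADR leukemia, a P388/S subline made resistant to intercalators, implanted ip in CDF1 mice. Drug given ip daily on days 1-9 at optimal dose. Read-out is median survival time of tumor-bearing mice and %ILS of treated dying animals versus controls. Survivors beyond 60 days are counted; 10 mice per group.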
# P388/ADR [4] = experiment: Antitumor activity measured as %ILS against P388/ADR cells in ip implanted CDF1 mice, qd 1-9; type: functional, Mus musculus; method in brief: as §1
# P388/ADR [5] = experiment: Antitumor activity against P388/ADR cells in ip implanted CDF1 mice, qd 1-9 measured as optimal dose; type: functional, Mus musculus
# Method in brief: (§2)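 P388/ADR leukemia implanted ip in CDF1 mice; drugs given ip once daily on days 1-9. Optimal dose recorded alongside median survival time and % increase in median life span of treated dying mice versus controls; survivors counted as >60-day survivors per group of 10.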
# L1210 [6] = experiment: Inhibition of synthesis of [methyl-14C] thymidine into DNA, in L1210 cells.; type: functional, cell-based, Mus musculus
# Method in brief: (§3)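 Actively growing L1210 cells in vitro. Incorporation of [5-3H]uridine into RNA, or [methyl-14C]thymidine into DNA, compared with untreated cells. IC50 is micromolar drug concentration giving 50% reduction in incorporation rate.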
# L1210 [7] = experiment: Inhibition of synthesis of [5-3H]-uridine into RNA in L1210 cells.; type: functional, cell-based, Mus musculus; method in brief: as §3
# Bos taurus = species on record: Bos taurus; experiment: Thermal denaturation of calf thymus DNA measured as ΔTm; details: cattle, in vitro
# P388/ADR [8] = experiment: Antitumor activity against P388/ADR, in ip implanted CDF1 mice, treated ip, qd 1-9 measured as optimal dose; type: functional, Mus musculus; method in brief: as §2
# Mus musculus [9] = species on record: Mus musculus; experiment: percent increase in median life time (%ILS) measured in mice bearing leukemia L!210; type: functional
# Method in brief: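 CDF1 mice inoculated ip with 10^5 L1210 cells on day 0. Drug given ip on days 1, 5 and 9 at the optimal dose in mg/kg per injection. %ILS is the increase in median life span of treated dying animals versus untreated tumor-bearing mice. Over-60-day survivors are counted; 9 mice per group.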
# L1210 [10] = experiment: 50% Inhibition of growth of L1210 cells in culture.; type: functional, Mus musculus; details: read-out: ID50 (the source's name)
# Method in brief: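 L1210 leukemia cells growing actively in culture; ID50 is drug concentration (nM) giving 50% inhibition of growth relative to untreated L1210 cells.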
# Mus musculus [11] = experiment: Antitumor activity measured as % increase in life span, for ip administration of compound and ip inoculation of B16 melanoma.; type: functional
# Method in brief: (§4)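 B16 brei (tumor weight/Hank's balanced salt solution 1:5, 0.2 mL) implanted sc or ip into groups of nine BDF1 mice on day 0. Drug given iv on day 1 (sc tumor) or ip on days 1, 5 and 9 (ip tumor), in 0.1 mL 5% v/v Me2SO-saline. Read-out is median survival time and %ILS versus untreated controls, excluding sixty-day survivors.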
# B16 = experiment: In vitro 50% Growth inhibition of sensitive B16 cells.; type: functional, Mus musculus; details: read-out: ID50 (the source's name)
# Method in brief: (§5)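 Actively growing tumor cells in vitro (actinomycin-resistant P388/ADR leukemia; sensitive B16 melanoma); ID50 is concentration (nM) needed for 50% growth inhibition.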
# Mus musculus [12] = species on record: Mus musculus; experiment: Antitumor activity measured as optimal dose, against C26 colon carcinoma.; type: functional
# Method in brief: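 Primary colon C26 carcinoma cells (trypan blue excluding, 2.5 × 10^5 cells/mouse) implanted in CDF1 mice on day 0. Drug given ip on days 1, 5 and 9 in 0.1 mL 5% v/v Me2SO-saline. Optimal dose in […]; %ILS and 60-day survivors scored.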
# P388/ADR [13] = experiment: Antitumor activity measured as Median survival time in days against P388/ADR, in ip implanted CDF1 mice, treated ip, qd 1-9; type: functional, Mus musculus; method in brief: as §1
# Mus musculus [14] = experiment: Antitumor activity measured as % increase in life span, for iv administration of compound and sc inoculation of B16 melanoma.
# Mus musculus [15] = species on record: Mus musculus; experiment: Antitumor activity measured as % increase in life span, against C26 colon carcinoma.; type: functional
# Method in brief: (§6)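 C26 primary colon carcinoma cells (trypan blue excluding, 2.5 × 10^5 cells/mouse) implanted in CDF1 mice on day 0. Drug given ip on days 1, 5 and 9 in 0.1 mL 5% v/v Me2SO-saline at optimal dose. Read-out is median survival time; %ILS is drug-treated over control, excluding survivors. Sixty-day survivors are counted.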
# Mus musculus [16] = species on record: Mus musculus; experiment: Antitumor activity measured as median survival time, against C26 colon carcinoma.; type: functional; method in brief: as §6
# P388/ADR [17] = experiment: In vitro 50% Growth inhibition of actinomycin resistant P388/ADR cells; type: functional, Mus musculus; details: read-out: ID50 (the source's name); method in brief: as §5
# Mus musculus [18] = experiment: Antitumor activity measured as median survival time, for iv administration and sc inoculation of B16 melanoma.
# P388/ADR [19] = experiment: Antitumor activity measured as %ILS against P388/ADR, in ip implanted CDF1 mice, treated ip, qd 1-9; type: functional, Mus musculus; method in brief: as §1
# Mus musculus [20] = experiment: Antitumor activity measured as median survival time, for ip administration and ip inoculation of B16 melanoma.; type: functional; method in brief: as §4
# Mus musculus [21] = species on record: Mus musculus; experiment: Antitumor activity measured as optimal dose, for B16 melanoma.
# L1210 [22] = experiment: Optimal dose per injection, administered ip on days 1, 5, and 9, ip inoculation with 10E5 L1210 cells per CDF1 mouse on day 0.; type: functional
# Method in brief: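 CDF1 mice inoculated ip with 10^5 L1210 cells on day 0; drugs given ip on days 1, 5 and 9. Optimal dose in mg/kg per injection. %ILS is increase in median life span of treated dying mice over untreated tumor-bearing mice; survivors counted beyond 60 days, 9 per group.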
# P388/ADR [23] = experiment: Antitumor activity measured as %ILS against P388/ADR, in ip implanted CDF1 mice, qd 1-9; type: functional, Mus musculus; method in brief: as §1
# Mus musculus [24] = experiment: Antitumor activity measured as median survival time, for iv administration and sc inoculation of B16 melanoma.; remark: listed apart in the source
# Mus musculus [25] = experiment: Antitumor activity measured as % increase in life span, for iv administration of compound and sc inoculation of B16 melanoma.; remark: listed apart in the source
# P388/ADR [26] = experiment: Antitumor activity measured as Median survival time in days against P388/ADR, in ip implanted CDF1 mice, qd 1-9; type: functional, Mus musculus; method in brief: as §1
SMILES,Dose (P388/ADR [8]) [mg/kg],ILS (Mus musculus [9]) [%],"IC50 (L1210 [10]; Mus musculus, L1210) [nM]",ILS (Mus musculus [11]) [%],"IC50 (B16; Mus musculus, B16) [nM]",Dose (Mus musculus [12]) [mg/kg],MST (P388/ADR [13]) [days],MST (Mus musculus [16]) [days],"IC50 (P388/ADR [17]; Mus musculus, P388/ADR) [nM]",ILS (P388/ADR [19]) [%],MST (Mus musculus [20]) [days],Dose (Mus musculus [21]) [mg/kg],Dose (L1210 [22]) [mg/kg],MST (Mus musculus [24]) [days],further results
Cc1c2oc3c(C)c(OCC4CO4)cc(C(=O)N[C@@H]4C(=O)N[C@@H](C(C)C)C(=O)N5CCC[C@H]5C(=O)N(C)CC(=O)N(C)[C@@H](C(C)C)C(=O)O[C@H]4C)c3nc-2c(C(=O)N[C@@H]2C(=O)N[C@@H](C(C)C)C(=O)N3CCC[C@H]3C(=O)N(C)CC(=O)N(C)[C@@H](C(C)C)C(=O)O[C@H]2C)c(N)c1=O (stereo in doubt; 3b),,,,,,,,,,,,,,,Ratio [1]: 32; Ratio [2]: 480
CO[C@@]12[C@H](COC(N)=O)C3=C(C(=O)C(C)=C(N)C3=O)N1C[C@@H]1N[C@@H]12 [MITOMYCIN],,,,,,,,,,,,,,,MST (P388/ADR [3]): 45 days; ILS (P388/ADR [4]): 400%; Dose (P388/ADR [5]): 1 mg/kg
Cc1c2oc3c(C)c(OCC4CO4)cc(C(=O)N[C@@H]4C(=O)N[C@H](C(C)C)C(=O)N5CCC[C@H]5C(=O)N(C)CC(=O)N(C)[C@@H](C(C)C)C(=O)O[C@@H]4C)c3nc-2c(C(=O)N[C@@H]2C(=O)N[C@H](C(C)C)C(=O)N3CCC[C@H]3C(=O)N(C)CC(=O)N(C)[C@@H](C(C)C)C(=O)O[C@@H]2C)c(N)c1=O (stereo in doubt) [listing 1 of 2 here],,,,,,,,,,,,,,,IC50 (L1210 [6]; l1210): 60 nM; IC50 (L1210 [7]; l1210): 50 nM; ΔTm (Bos taurus): 5
Cc1c2oc3c(C)c(OC[C@H]4CO4)cc(C(=O)N[C@@H]4C(=O)N[C@H](C(C)C)C(=O)N5CCC[C@H]5C(=O)N(C)CC(=O)N(C)[C@@H](C(C)C)C(=O)O[C@@H]4C)c3nc-2c(C(=O)N[C@@H]2C(=O)N[C@H](C(C)C)C(=O)N3CCC[C@H]3C(=O)N(C)CC(=O)N(C)[C@@H](C(C)C)C(=O)O[C@@H]2C)c(N)c1=O,0.3,199,23.1,105,2,0.6,45,41.5,40,400,39,1,0.05,,ILS (Mus musculus [14]): 70%; %ILS (Mus musculus [15]): 89%; MST (Mus musculus [18]): 56 days
Cc1c2oc3c(C)c(OCC4CO4)cc(C(=O)N[C@@H]4C(=O)N[C@H](C(C)C)C(=O)N5CCC[C@H]5C(=O)N(C)CC(=O)N(C)[C@@H](C(C)C)C(=O)O[C@@H]4C)c3nc-2c(C(=O)N[C@@H]2C(=O)N[C@H](C(C)C)C(=O)N3CCC[C@H]3C(=O)N(C)CC(=O)N(C)[C@@H](C(C)C)C(=O)O[C@@H]2C)c(N)c1=O (stereo in doubt; 3b),0.65,186,28.7,105,2.5,0.6,,36,80,,39,1,0.05,54,ILS (P388/ADR [23]): 344%; ILS (Mus musculus [15]): 64%; ILS (Mus musculus [25]): 64%; MST (P388/ADR [26]): 40 days
Cc1c2oc3c(C)c(OCC4CO4)cc(C(=O)N[C@@H]4C(=O)N[C@H](C(C)C)C(=O)N5CCC[C@H]5C(=O)N(C)CC(=O)N(C)[C@@H](C(C)C)C(=O)O[C@@H]4C)c3nc-2c(C(=O)N[C@@H]2C(=O)N[C@H](C(C)C)C(=O)N3CCC[C@H]3C(=O)N(C)CC(=O)N(C)[C@@H](C(C)C)C(=O)O[C@@H]2C)c(N)c1=O (stereo in doubt) [listing 2 of 2 here],0.8,143,,74,,0.9,43,,,377,33,,,53,IC50 (L1210 [10]): 56.8 nM; IC50 (B16): 3.5 nM; IC50 (P388/ADR [17]): 135 nM; ILS (Mus musculus [25]): 60%
"Cc1c2oc3c(C)ccc(C(=O)N[C@@H]4C(=O)N[C@H](C(C)C)C(=O)N5CCC[C@H]5C(=O)N(C)CC(=O)N(C)[C@@H](C(C)C)C(=O)O[C@@H]4C)c3nc-2c(C(=O)N[C@@H]2C(=O)N[C@H](C(C)C)C(=O)N3CCC[C@H]3C(=O)N(C)CC(=O)N(C)[C@@H](C(C)C)C(=O)O[C@@H]2C)c(N)c1=O [DACTINOMYCIN] (I: T[dV]P[Sar][NMeV] / II: T[dV]P[Sar][NMeV]; ester I:1-I:C, II:1-II:C; linker I:N-II:N via Actinocin(1to9))",0.075,55,60.1,52,3,0.3,12,33.5,2500,33,29,0.9,0.025,45,"Ratio [1]: 26; IC50 (L1210 [6]; Mus musculus, L1210): 380 nM; IC50 (L1210 [7]; Mus musculus, L1210): 19 nM; ILS (Mus musculus [14]): 36%; ILS (Mus musculus [15]): 52%; ΔTm (Bos taurus): 7.1"
